Compound activity: PubChem BioAssay, several laboratories
In the library only some 1.8% were active in any assay of this set; here they are far more common.
TDP2 absorb = human TDP2 enzyme inhibitors, primary screen, biochemical, epi absorbance, recombinant enzyme; T5PNP hydrolysis, p-nitrophenol absorbance 415 nm; AID 720702, 2013; 0.34% of 370,000 active; Tyrosyl-DNA phosphodiesterase 2 (Homo sapiens), O95551; inhibition, % at 12.8 µM;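 active means inhibition above the mean of all tested compounds plus 3 SD, set per campaign, cut at about 25% in these data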;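 further: 0% = DMSO with enzyme and 100% = buffer with substrate but no TDP2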
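Read-out basis: percent inhibition. System: recombinant human TDP2. Buffer or medium: Mg2+-containing Tris-HCl buffer, pH 7.5. Repeats: single replicate. Timing: reaction 2 h, 37 °C. Benchmarks: high control without enzyme, low control DMSO plus TDP2. Probe or stimulus: 5 mM T5PNP. Doses: 12.8 µM only. Measured by: epi absorbance of p-nitrophenol freed from T5PNP by hydrolysis.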
UHRF1 MBD2 ctr = UHRF1 methylated DNA binding inhibitors, primary screen, counter-screen for MBD2 inhibitor project, biochemical, TR-FRET, human UHRF1, single concentration. UHRF1 binding to methylated oligo. inhibition, % at 4.4 µM. AID 687016, 2013. 0.75% of 370,000 active. E3 ubiquitin-protein ligase UHRF1 (Homo sapiens), Q96T88; in the data active means inhibition above about 21%;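 further: UHRF1 SRA domain binding a hemimethylated CpG hairpin DNA probe; 0% = median of test compound wells and 100% = reference inhibitor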
Casp6 inh = human caspase-6 inhibitors, primary screen, biochemical, VEID-R110 fluorescence, single point, set 2; P55212; inhibition, % at 12.5 µM; purified caspase-6, Z-VEID-R110 cleavage fluorescence; 0.53% of 350,000 active;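 active means mean inhibition across replicates at least about 35%, with every replicate also reaching that limit, limit read from the data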;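 further: 0% = median of neutral control wells and 100% = no fluorescence left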
NSD2 HMT inh = NSD2 histone methyltransferase inhibitors, primary screen, biochemical, AlphaScreen, single concentration, set 2 | Histone-lysine N-methyltransferase NSD2 (Homo sapiens), O96028 | NSD2 peptide methylation, 120 min | inhibition, % at 12.5 µM | 0.54% of 310,000 active; in the data active means inhibition above about 50%
LEDGF integ inh = blockers of LEDGF/p75-dependent integrase strand transfer – biochemical, TR-FRET, high throughput, primary screen. HIV-1 integrase (with human LEDGF/p75). inhibition, % at 3.7 µM. TR-FRET IN-LEDGF/p75 DNA integration, Eu/Cy5. 0.64% of 370,000 active;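 active means inhibition above the screen-wide mean plus 3 SD, cut at about 13% in these data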;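 further: signal is the Cy5 over europium emission ratio at 671 and 618 nm; 0% = plate median of compound wells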
MBD2 inh = inhibitors of MBD2 binding to methylated DNA, primary screen, biochemical, TR-FRET, DNA-binding domain, human | 0.31% of 370,000 active | Methyl-CpG-binding domain protein 2 (Homo sapiens), Q9UBB5 | AID 686964, 2013 | inhibition, % at 4.4 µM | MBD2 binding to methylated oligonucleotide; in the data active means inhibition above about 13%
Target sequence (Q9UBB5 whole entry, looked up, the tested form may be a part): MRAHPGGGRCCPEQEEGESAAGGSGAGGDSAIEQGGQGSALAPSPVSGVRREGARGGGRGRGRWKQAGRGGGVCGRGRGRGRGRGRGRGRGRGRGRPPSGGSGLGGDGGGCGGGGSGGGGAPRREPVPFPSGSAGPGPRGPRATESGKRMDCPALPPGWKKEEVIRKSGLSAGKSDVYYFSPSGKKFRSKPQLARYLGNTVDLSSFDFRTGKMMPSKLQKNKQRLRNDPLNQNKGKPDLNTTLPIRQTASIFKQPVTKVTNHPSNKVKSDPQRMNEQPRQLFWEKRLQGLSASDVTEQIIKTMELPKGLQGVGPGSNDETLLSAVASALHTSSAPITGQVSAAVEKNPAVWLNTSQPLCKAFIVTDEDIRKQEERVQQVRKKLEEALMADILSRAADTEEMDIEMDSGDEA
AlphaScreen art = AlphaScreen signal interference with preloaded methylated product, dose response, artefact control for NSD2 inhibitor project, biochemical, cherry-picked samples | shares compounds with NSD2 HMT inh | 9.4% of 1,500 active | AC35, µM (doses to about 10 µM), inactives show at the highest dose activity change, negative = signal loss | AID 1053174, 2014 | AlphaScreen artifact counterscreen, preloaded methylated H4 peptide; call rule not given here
The depositor's hits bear a star; / = no result given.

SMILES	TDP2 absorb	UHRF1 MBD2 ctr	Casp6 inh	NSD2 HMT inh	LEDGF integ inh	MBD2 inh	AlphaScreen art
CCOC(=O)C1CCN(C(=O)CSc2ccc(Cl)cc2)CC1	6	0	/	-3	0	-1	/
COc1cccc(NC(=O)N(C)C[C@@H]2Oc3ncc(C#Cc4ccc(F)cc4)cc3C(=O)N([C@@H](C)CO)C[C@@H]2C)c1	/	/	-1	/	/	/	/
O=C(CSc1nn(-c2ccccc2)c(=S)s1)Nn1cnnc1	-11	2	/	-1	0	-2	/
O=C(NCCC(=O)N1CCc2ccccc21)c1ccco1	-16	3	1	68*	-2	-4	-2%
COCC#Cc1ccc2c(c1)O[C@@H](CN(C)Cc1ccc(F)cc1)[C@@H](C)CN([C@H](C)CO)S2(=O)=O	/	/	-2	/	/	/	/
CCCC(=O)N1CC2(C1)CN(C(=O)C1CCCCC1)[C@@H](CO)c1[nH]c3cc(OC)ccc3c12	/	/	-3	/	/	/	/
CCc1nnc(NC(=O)COc2ccc3c(c2)OCO3)s1	-3	0	0	100*	2	-1	-1%
COc1ccc(Oc2c(OC)cc([N+](=O)[O-])c3ncccc23)cc1	-7	-3	-11	5	-1	0	/
COc1ccc(S(=O)(=O)N[C@H]2CC[C@@H](CC(=O)N3CCc4ccccc4C3)O[C@@H]2CO)cc1	/	/	1	/	/	/	/
COc1cc(NC(C)CCCN)c2ncccc2c1Oc1ccccc1 (stereo not drawn)	22	-4	/	63*	8	-2	-1%
Cc1nc([N+](=O)[O-])c(C(=O)OCc2ccccc2F)n1C	-11	5	1	54*	-1	-2	-3%
NC1=NC(=Nc2ccc(Br)cc2)c2ccccc21	0	1	0	53*	-1	-3	-9%
N#Cc1ccccc1OCC(=O)OCC(=O)N1CCN(C(=O)c2ccco2)CC1	5	1	-1	57*	-2	-3	-3%
COc1ccccc1N(CC(=O)NCC1CCCO1)C(=O)CNS(=O)(=O)c1ccc(C)cc1 (stereo not drawn)	-11	10	/	69*	-3	-1	0%
O=C(C[C@@H]1C[C@H]2c3cc(NS(=O)(=O)c4ccc(F)cc4)ccc3O[C@H]2[C@H](CO)O1)NCc1ccccc1F	/	/	2	/	/	/	/
COCC(=O)N(C)C[C@H]1Oc2cc(-c3cccnc3)ccc2S(=O)(=O)N([C@H](C)CO)C[C@H]1C	/	/	-1	/	/	/	/
COc1ccc(NC(=O)CN(C)C(=O)c2ccc(S(=O)(=O)N3CCOCC3)cc2)cc1	3	1	-6	1	-2	1	/
COc1cnc(-c2ccccn2)nc1Oc1cccc(C(F)(F)F)c1	-2	4	0	55*	2	-2	-9%
C[C@@H]1CN([C@@H](C)CO)C(=O)c2cccc(N(C)C)c2O[C@H]1CN(C)C(=O)Nc1ccc2c(c1)OCO2	/	/	2	/	/	/	/
COc1ccc(CN(C)C[C@@H]2Oc3ccc(NS(C)(=O)=O)cc3C(=O)N([C@H](C)CO)C[C@@H]2C)cc1	/	/	1	/	/	/	/
CC(C)NCC#CCOc1ccc(Cl)cc1	10	-3	-11	53*	4	2	-3%
CCCNC(=O)N[C@@H]1CC[C@H](CCNS(=O)(=O)c2cccc(F)c2)O[C@H]1CO	/	/	-20	/	/	/	/
COc1ccc(/C=N/Nc2cc(N3CCCC3)nc(N3CCCC3)n2)cc1	-7	-6	1	102*	-3	-6	-9%
O=C(NC1=NCCS1)c1csc2ccccc12	-12	-2	/	70*	6	3	-3%
